Among the data in ChEMBL document CHEMBL1123925 (J Med Chem, 1987) are IC50 values, retold here.

Experiment [1] has as its target GABA-A receptor; anion channel. The experiment in a line: Displacement of [3H]GABA from Gamma-aminobutyric acid A receptor ofrat brain membranes. The arrangement: species or system Rattus norvegicus. In outline: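 Male Wistar rat whole-brain synaptic membranes, frozen at -20 °C for at least 18 h, Triton X-100 (0.05%) treated at 37 °C for 30 min. Filtration, scintillation counting. Nonspecific binding with 100 μM muscimol. IC50 by log-probit analysis; means of two triplicate experiments.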
(Loss of bound radioactivity is the signal in a displacement assay; it reports binding, not function.)

Experiment [2] has as its target GABA B receptor (Rattus norvegicus, UniProt O88871+Q9Z0U4). The experiment is described as follows: Displacement of [3H]baclofen from Gamma-aminobutyric acid type B receptor of rat brain membranes. The experiment is classed as cell membranes, Membrane. The method in brief: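 Rat whole-brain synaptic membranes were water-washed and frozen at -20 °C for at least 18 h. They were then washed repeatedly in 50 mM Tris-HCl pH 7.4 with 2.5 mM CaCl2 at 20 °C. The assay was stopped by centrifugation and read by scintillation counting. IC50 values are means of two experiments.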

Chain of GABA B receptor (Q9Z0U4 whole entry): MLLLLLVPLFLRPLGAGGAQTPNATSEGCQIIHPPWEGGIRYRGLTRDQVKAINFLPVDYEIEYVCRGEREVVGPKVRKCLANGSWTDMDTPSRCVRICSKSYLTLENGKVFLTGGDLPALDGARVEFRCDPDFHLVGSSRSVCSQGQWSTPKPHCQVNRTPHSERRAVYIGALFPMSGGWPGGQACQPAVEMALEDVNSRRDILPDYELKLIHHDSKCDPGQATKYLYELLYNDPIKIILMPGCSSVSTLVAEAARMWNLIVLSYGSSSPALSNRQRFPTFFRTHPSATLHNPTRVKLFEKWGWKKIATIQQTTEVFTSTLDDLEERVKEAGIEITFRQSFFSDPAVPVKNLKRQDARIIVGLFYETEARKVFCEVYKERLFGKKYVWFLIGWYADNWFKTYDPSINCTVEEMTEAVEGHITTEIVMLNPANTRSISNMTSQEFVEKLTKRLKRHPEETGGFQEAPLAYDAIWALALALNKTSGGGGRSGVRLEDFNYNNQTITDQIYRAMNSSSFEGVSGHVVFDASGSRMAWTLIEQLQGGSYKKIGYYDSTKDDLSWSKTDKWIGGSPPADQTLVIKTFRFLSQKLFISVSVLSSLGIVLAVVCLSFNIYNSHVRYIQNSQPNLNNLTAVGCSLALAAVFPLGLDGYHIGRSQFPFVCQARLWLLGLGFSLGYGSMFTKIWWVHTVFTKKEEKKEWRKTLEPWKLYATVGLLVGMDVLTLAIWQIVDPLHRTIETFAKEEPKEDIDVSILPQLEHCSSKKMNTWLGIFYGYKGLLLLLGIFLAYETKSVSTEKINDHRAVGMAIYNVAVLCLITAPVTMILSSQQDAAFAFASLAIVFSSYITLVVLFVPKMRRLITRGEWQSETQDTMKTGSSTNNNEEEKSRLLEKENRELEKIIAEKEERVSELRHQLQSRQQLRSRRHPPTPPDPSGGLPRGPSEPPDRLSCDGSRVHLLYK
Chain of GABA B receptor (O88871 whole entry): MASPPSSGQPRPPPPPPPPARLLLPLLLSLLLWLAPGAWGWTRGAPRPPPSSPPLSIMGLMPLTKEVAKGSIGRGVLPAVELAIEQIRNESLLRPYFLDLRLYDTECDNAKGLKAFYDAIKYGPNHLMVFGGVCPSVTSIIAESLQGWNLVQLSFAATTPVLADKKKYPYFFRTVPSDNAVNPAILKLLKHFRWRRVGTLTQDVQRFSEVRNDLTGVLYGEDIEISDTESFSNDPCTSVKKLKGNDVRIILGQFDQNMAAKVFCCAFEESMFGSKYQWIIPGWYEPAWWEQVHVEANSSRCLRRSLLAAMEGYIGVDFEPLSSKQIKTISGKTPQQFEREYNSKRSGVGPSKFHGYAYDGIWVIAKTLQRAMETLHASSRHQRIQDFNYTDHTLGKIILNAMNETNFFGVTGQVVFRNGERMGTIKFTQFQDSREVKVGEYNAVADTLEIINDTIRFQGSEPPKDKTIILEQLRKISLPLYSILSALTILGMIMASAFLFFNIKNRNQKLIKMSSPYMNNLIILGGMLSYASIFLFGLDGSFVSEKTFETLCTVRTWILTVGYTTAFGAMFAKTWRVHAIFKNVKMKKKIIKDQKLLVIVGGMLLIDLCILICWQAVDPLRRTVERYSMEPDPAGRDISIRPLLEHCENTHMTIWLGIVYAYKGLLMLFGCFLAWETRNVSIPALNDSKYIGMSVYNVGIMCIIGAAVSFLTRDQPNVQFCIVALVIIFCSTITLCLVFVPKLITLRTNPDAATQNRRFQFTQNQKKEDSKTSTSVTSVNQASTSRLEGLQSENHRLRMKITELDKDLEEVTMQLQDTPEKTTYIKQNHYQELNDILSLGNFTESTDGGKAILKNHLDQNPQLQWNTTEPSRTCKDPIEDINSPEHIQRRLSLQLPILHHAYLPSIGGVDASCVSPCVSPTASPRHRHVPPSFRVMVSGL

For orientation: IC50 means the concentration that inhibits the measured activity by half. Consider `CC(C)Oc1ccc(C(CN)CC(=O)O)cc1` (centres undefined), for which the IC50 in experiment [1] is > 100 µM.

`NCC(CC(=O)O)C1Cc2ccccc2O1` (centres undefined): the half-maximal inhibitory concentration (IC50) in experiment [1] and in experiment [2] was > 100 µM each time.

Turning to `COc1ccc2oc(C(CN)CC(=O)O)cc2c1` (centres undefined), the figures for the half-inhibitory concentration (IC50) in experiment [1] and in experiment [2] were > 100 µM and 5.6 µM, respectively.

Regarding `NCC(CC(=O)O)c1ccc(OCc2ccc(Cl)s2)cc1` (centres undefined), the IC50 in experiment [1] is > 100 µM.

Take `COc1ccc2c(c1)CC(C(CN)CC(=O)O)O2` (centres undefined): the concentration for half-maximal inhibition (IC50) in experiment [1] and in experiment [2] was > 100 µM throughout.

In the case of `NCC(CC(=O)O)c1ccc(O)cc1` (centres undefined), the IC50 in experiment [1] and in experiment [2] was > 100 µM each time.

As for `NCC(CC(=O)O)c1cc2ccccc2o1` (centres undefined), the values for the IC50 in experiment [1] and in experiment [2] were > 100 µM and 18 µM, respectively.

In the case of `NCC(CC(=O)O)c1ccc(OCc2ccccc2)cc1` (centres undefined), the IC50 in experiment [1] and in experiment [2] was > 100 µM throughout.

For the compound `NCC(CC(=O)O)c1ccc(OCc2ccc(F)cc2)cc1` (centres undefined), the IC50 in experiment [1] and in experiment [2] was > 100 µM each time.

Take `Cn1c(=O)oc2cc(C(CN)CC(=O)O)ccc21` (centres undefined): the half-maximal inhibitory concentration (IC50) in experiment [1] and in experiment [2] was > 100 µM in each case.

`NCc1cc(=O)[nH]o1` [MUSCIMOL]: in experiment [1], the IC50 was found to be 0.01 µM.
